# Reference: ChEMBL document CHEMBL4610112, “Novel Pyrrolopyridone Bromodomain and Extra-Terminal Motif (BET) Inhibitors Effective in Endocrine-Resistant ER+ Breast Cancer with Acquired Resistance to Fulvestrant and Palbociclib” (J Med Chem, 2020)
# The source made the active and inactive calls. The rule behind the calls is not given here.
# What was measured:
# [1] = tested on: MCF7:CFR; experiment: Down regulation of IGFBP5 gene expression in fulvestrant-resistant human MCF7:CFR cells at 100 nM measured after 24 hrs; assay type: functional, cell-based
# How it was run: (§1)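 MCF-7:CFR cells were treated with compound at 100 nM or DMSO (0.01%) for 24 h. RNA extracted and RNA-seq performed. Output given as log2 fold change versus vehicle.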
# [2] = tested on: MCF7:CFR; experiment: Down regulation of IFI44L gene expression in fulvestrant-resistant human MCF7:CFR cells at 100 nM measured after 24 hrs; assay type: functional, cell-based; how it was run: as §1
# [3] = tested on: MCF7:CFR; experiment: Down regulation of BCAS1 gene expression in fulvestrant-resistant human MCF7:CFR cells at 100 nM measured after 24 hrs; assay type: functional, cell-based; how it was run: as §1
# [4] = tested on: MCF7:CFR; experiment: Down regulation of NUPR1 gene expression in fulvestrant-resistant human MCF7:CFR cells at 100 nM measured after 24 hrs; assay type: functional, cell-based; how it was run: as §1
# [5] = tested on: MCF7:CFR; experiment: Down regulation of CLEC3A gene expression in fulvestrant-resistant human MCF7:CFR cells at 100 nM measured after 24 hrs; assay type: functional, cell-based; how it was run: as §1
# [6] = tested on: MCF7:CFR; experiment: Down regulation of PARP10 gene expression in fulvestrant-resistant human MCF7:CFR cells at 100 nM measured after 24 hrs; assay type: functional, cell-based; how it was run: as §1
# [7] = tested on: MCF7:CFR; experiment: Down regulation of ZMYND8 gene expression in fulvestrant-resistant human MCF7:CFR cells at 100 nM measured after 24 hrs; assay type: functional, cell-based; how it was run: as §1
# [8] = tested on: MCF7:CFR; experiment: Down regulation of KRT83 gene expression in fulvestrant-resistant human MCF7:CFR cells at 100 nM measured after 24 hrs; assay type: functional, cell-based; how it was run: as §1
# [9] = tested on: MCF7:CFR; experiment: Down regulation of HIST1H3B gene expression in fulvestrant-resistant human MCF7:CFR cells at 100 nM measured after 24 hrs; assay type: functional, cell-based; how it was run: as §1
# [10] = tested on: MCF7:CFR; experiment: Down regulation of CCDC170 gene expression in fulvestrant-resistant human MCF7:CFR cells at 100 nM measured after 24 hrs; assay type: functional, cell-based; how it was run: as §1
# [11] = tested on: MCF7:CFR; experiment: Down regulation of c-MYC gene expression in fulvestrant-resistant human MCF7:CFR cells at 100 nM measured after 24 hrs; assay type: functional, cell-based
# How it was run: (§2)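 MCF-7:CFR cells exposed to compound at 100 nM, with DMSO (0.01%) as control, for 24 h. RNA extracted and analysed by RNA-seq. Values are log2-fold changes in gene expression against the vehicle control.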
# [12] = tested on: MCF7:CFR; experiment: Down regulation of n-MYC gene expression in fulvestrant-resistant human MCF7:CFR cells at 100 nM measured after 24 hrs; assay type: functional, cell-based; how it was run: as §2
# [13] = tested on: MCF7:CFR; experiment: Up regulation of CDKN1B gene expression in fulvestrant-resistant human MCF7:CFR cells at 100 nM measured after 24 hrs; assay type: functional, cell-based; how it was run: as §2
# [14] = tested on: MCF7:CFR; experiment: Down regulation of cyclin-D gene expression in fulvestrant-resistant human MCF7:CFR cells at 100 nM measured after 24 hrs; assay type: functional, cell-based; how it was run: as §2
# [15] = tested on: MCF7:CFR; experiment: Down regulation of NRAS gene expression in fulvestrant-resistant human MCF7:CFR cells at 100 nM measured after 24 hrs; assay type: functional, cell-based; how it was run: as §1
# [16] = tested on: MCF7:CFR; experiment: Down regulation of ERBB3 gene expression in fulvestrant-resistant human MCF7:CFR cells at 100 nM measured after 24 hrs; assay type: functional, cell-based; how it was run: as §1
# [17] = tested on: MCF7:CFR; experiment: Down regulation of c-MET gene expression in fulvestrant-resistant human MCF7:CFR cells at 100 nM measured after 24 hrs; assay type: functional, cell-based; how it was run: as §1
# [18] = tested on: MCF7:CFR; experiment: Up regulation of RIPK1 gene expression in fulvestrant-resistant human MCF7:CFR cells at 100 nM measured after 24 hrs; assay type: functional, cell-based
# How it was run: (§3)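 MCF-7:CFR cells (fulvestrant-resistant, kept in 200 nM fulvestrant in phenol red-free stripped RPMI-1640) treated with 100 nM compound or DMSO (0.01%) for 24 h. RNA extracted and RNA-seq performed, expression reported as log2 fold change versus vehicle.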
# [19] = tested on: MCF7:CFR; experiment: Up regulation of APAF1 gene expression in fulvestrant-resistant human MCF7:CFR cells at 100 nM measured after 24 hrs; assay type: functional, cell-based; how it was run: as §3
# [20] = tested on: MCF7:CFR; experiment: Up regulation of CASP3 gene expression in fulvestrant-resistant human MCF7:CFR cells at 100 nM measured after 24 hrs; assay type: functional, cell-based; how it was run: as §3
# [21] = tested on: MCF7:CFR; experiment: Up regulation of CASP6 gene expression in fulvestrant-resistant human MCF7:CFR cells at 100 nM measured after 24 hrs; assay type: functional, cell-based; how it was run: as §3
# [22] = tested on: MCF7:CFR; experiment: Up regulation of CASP9 gene expression in fulvestrant-resistant human MCF7:CFR cells at 100 nM measured after 24 hrs; assay type: functional, cell-based; how it was run: as §3
# [23] = tested on: MCF7:CFR; experiment: Down regulation of BCL2L1 gene expression in fulvestrant-resistant human MCF7:CFR cells at 100 nM measured after 24 hrs; assay type: functional, cell-based; how it was run: as §1
# [24] = tested on: MCF7:CFR; experiment: Down regulation of BCL2 gene expression in fulvestrant-resistant human MCF7:CFR cells at 100 nM measured after 24 hrs; assay type: functional, cell-based; how it was run: as §1
# [25] = tested on: MCF7:CFR; experiment: Down regulation of ESR1 gene expression in fulvestrant-resistant human MCF7:CFR cells at 100 nM measured after 24 hrs; assay type: functional, cell-based; how it was run: as §1
# [26] = organism: Homo sapiens; experiment: Growth inhibition of tamoxifen-sensitive human MCF7:WS8 cells measured after 5 days by Hoechst 33342 dye based imaging analysis; assay type: functional
# How it was run: (§4)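 Cells seeded at 2000/well in their maintenance medium, treated once the next day with compound (0.1 nM–10 μM; 0.1% DMSO final). Day 5 Hoechst 33342 staining with imaging count. Survival normalized to DMSO (100%) and JQ1 3 μM (0%). IC50 given as mean ± SEM from at least two passages, each in triplicate.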
# [27] = organism: Homo sapiens; experiment: Growth inhibition of tamoxifen-resistant human MCF7:5C cells measured after 5 days by Hoechst 33342 dye based imaging analysis; assay type: functional; how it was run: as §4
# [28] = tested on: MCF7:TAM1; experiment: Growth inhibition of tamoxifen-resistant human MCF7:TAM1 cells measured after 5 days by Hoechst 33342 dye based imaging analysis; assay type: functional, cell-based; how it was run: as §4
# [29] = tested on: T47D; experiment: Growth inhibition of tamoxifen-sensitive human T47D cells measured after 5 days by Hoechst 33342 dye based imaging analysis; assay type: functional, cell-based; how it was run: as §4
# [30] = organism: Homo sapiens; experiment: Growth inhibition of human T47D:TDG cells harboring ESR1 D538G mutant measured after 5 days by Hoechst 33342 dye based imaging analysis; assay type: functional; how it was run: as §4
# [31] = organism: Homo sapiens; experiment: Growth inhibition of tamoxifen and palbociclib-resistant human MCF7:CPR cells measured after 5 days by Hoechst 33342 dye based imaging analysis; assay type: functional; how it was run: as §4
# [32] = tested on: MCF7:CFR; experiment: Growth inhibition of fulvestrant-resistant human MCF7:CFR cells at 1 to 30 nM treated for 3 hrs followed by compound washout and measured after 5 days by Hoechst 33342 dye based imaging analysis; assay type: functional, cell-based
# How it was run: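 MCF-7:CFR cells grown 2 days in phenol red-free RPMI/10% charcoal-dextran FBS, then seeded at 2000 cells/well. Treated next day; medium replaced with normal growth medium after 3 h. On day 5, cells stained with Hoechst 33342 and counted by imaging. Survival normalized to DMSO (100%) and JQ1 3 μM (0%).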
# [33] = tested on: MCF7:TAM1; experiment: Antitumor activity against human MCF7:TAM1 cells xenografted in ovariectomized athymic Nude-Foxn1 mouse assessed as tumor growth inhibition at 30 mg/kg/day, po administered via gavage for 4 weeks in presence of fulvestrant; assay type: functional, organism-based
# How it was run: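 MCF-7:Tam1 tumours established in 4–6 week old female ovariectomized athymic nude mice given daily tamoxifen 1.5 mg/mouse. […] Fulvestrant 1 (mg/mouse)/week sc. Tumour volume measured weekly by calipers as length × width² × π/6.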
# [34] = Induction of thrombocytopenia in rat assessed as platelet count […] at 3 mg/kg, po administered daily for 10 days (reference value: […]); assay type: organism-based; conditions: in vivo, 240 h
structure (smiles),measurement,setting,value
CCS(=O)(=O)Nc1cc(-c2cn(C)c3c(=O)[nH]ccc23)cc2c1ccn2C(C)(c1ccccn1)c1ccccn1,Activity,[1],Active
same,Activity,[2],Active
same,Activity,[3],Active
same,Activity,[4],Active
same,Activity,[5],Active
same,Activity,[6],Active
same,Activity,[7],Active
same,Activity,[8],Active
same,Activity,[9],Active
same,Activity,[10],Active
same,Activity,[11],Active
same,Activity,[12],Active
same,Activity,[13],Active
same,Activity,[14],Active
same,Activity,[15],Active
same,Activity,[16],Active
same,Activity,[17],Active
same,Activity,[18],Active
same,Activity,[19],Active
same,Activity,[20],Active
same,Activity,[21],Active
same,Activity,[22],Active
same,Activity,[23],Active
same,Activity,[24],Active
same,Activity,[25],Active
same,growth inhibition (GI),[26],Dose-dependent effect
same,growth inhibition (GI),[27],Dose-dependent effect
same,growth inhibition (GI),[28],Dose-dependent effect
same,growth inhibition (GI),[29],Dose-dependent effect
same,growth inhibition (GI),[30],Dose-dependent effect
same,growth inhibition (GI),[31],Dose-dependent effect
same,growth inhibition (GI),[32],Active
same,TGI,[33],Active
CCS(=O)(=O)Nc1ccc(Oc2ccc(F)cc2F)c(-c2cn(C)c(=O)c3[nH]ccc23)c1 [MIVEBRESIB],platelet count,[34],173 10^3/µL
